Consider 31 molecules from ChEMBL document CHEMBL4725340, “New coumarin-benzotriazole based hybrid molecules as inhibitors of acetylcholinesterase and amyloid aggregation” (Bioorg Med Chem Lett, 2020).

Data set [1] concerns the target T1, Acetylcholinesterase (Electrophorus electricus, UniProt O42275). The data set is described as follows: Inhibition of electric eel AChE by Ellman's method. (In general: DTNB colorimetry detects thiols as they appear.)
A further data set has as its target Cholinesterase (Equus caballus, UniProt P81908). The data set is described as follows: Inhibition of equine serum BuChE by Ellman's method. In a few lines: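 Ellman's method with equine serum BuChE, run as for AChE; triplicate experiments; IC50 (50% inhibitory concentration) as mean ± SD of three independent experiments.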
Data set [2] deals with Amyloid-beta precursor protein (Homo sapiens) (UniProt P05067). The data set is described as follows: Inhibition of copper-induced amyloid beta (1 to 42) (unknown origin) aggregation at 50 uM by thioflavin T based fluorescence assay relative to control. In a few lines: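 Thioflavin T fluorescence assay of copper-mediated Aβ1-42 aggregation; test sample at 50 μM; curcumin as reference anti-amyloidogenic agent; percentage inhibition of aggregation estimated.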

For another data set, the system named is SH-SY5Y. Briefly: Cytotoxicity against human SH-SY5Y cells at 0.001 to 100 uM after 24 hrs by MTT assay. A general note: Tetrazolium assays rely on reduction of a dye to a coloured formazan, in cell work by metabolically active cells.
Data set [3] concerns the target T1, Acetylcholinesterase. The data set is described as follows: Mixed type inhibition of electric eel AChE assessed as inhibition constant using varying levels of acetylthiocholine as substrate by reciprocal Lineweaver-Burk plot analysis. The method in brief:
(§1)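 Kinetics with electric eel AChE (Ellman's method): no inhibitor plus three inhibitor concentrations, substrate varied over […] (so in the source); double-reciprocal Lineweaver-Burk plots overlaid; slope/intercept changes and intersection quadrant used to assign inhibition type; Ki calculated from the plots.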

The target of data set [4] is Acetylcholinesterase (Electrophorus electricus) (UniProt O42275). Briefly: Mixed type inhibition of electric eel AChE assessed as decrease in Vmax by reciprocal Lineweaver-Burk plot analysis. In a few lines:
as §1

The target is the same in data set [5]. Briefly: Mixed type inhibition of electric eel AChE assessed as increase in Km by reciprocal Lineweaver-Burk plot analysis. In a few lines:
as §1

The target of data set [6] is Cholinesterase (Equus caballus) (UniProt P81908). Briefly: Inhibition of equine serum BuChE at 50 to 100 uM by Ellman's method. The conditions noted are these: dose microM 50-100. In a few lines:
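Equine serum BuChE by Ellman's method, with the test compound at two additional single concentrations, 50 and 100 μM; inhibition read at each.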

Data set [7] in a line: Metal chelating activity assessed as compound-Cu2+ complex formation by measuring blue shift in absorption intensity at 5 uM by UV spectra analysis.
Data set [8] can be described thus: Metal chelating activity assessed as compound-Fe2+ complex formation by measuring blue shift in absorption intensity at 5 uM by UV spectra analysis.
Data set [9] can be described thus: Metal chelating activity assessed as compound-Zn2+ complex formation by measuring blue shift in absorption intensity at 5 uM by UV spectra analysis.
Data set [10] is described as follows: Metal chelating activity assessed as formation of Cu2+-compound complex stoichiometry ratio of 2:1 at 5 uM in presence of CuCl2 by UV spectra analysis.
The test system of data set [11] is DNA. Briefly: Protection against Fenton reagent-induced Escherichia coli plasmid pBR322 DNA cleavage assessed as reduction in supercoiled circular DNA(1) form to open circular DNA(2) at 0.2 to 1 mM. In kind it is nucleic-acid assay. The conditions noted are these: dose mM 0.2-1.
Data set [12] deals with DNA. The data set is described as follows: Protection against Fenton reagent-induced Escherichia coli plasmid pBR322 DNA cleavage assessed as reduction in supercoiled circular DNA(1) form to linear circular DNA(3) at 0.2 to 1 mM. Type of data set: nucleic-acid assay. The conditions noted are these: dose mM 0.2-1.
Data set [13] can be described thus: Metal chelating activity assessed as compound-Mg2+ complex formation by measuring blue shift in absorption intensity at 5 uM by UV spectra analysis.

Each structure is given as a SMILES string. Calls of active or inactive are those of the source. The calls are words filed in the database; no cut-off is given here.

One may read the IC50 as the point on the concentration scale where inhibition reaches its midpoint. A lower IC50 goes with greater potency. As usually defined, the inhibition is how much of the control response was suppressed. Usually Ki stands for a dissociation constant, usually derived from enzyme kinetics or from competition with a known ligand.

Chain of Cholinesterase (P81908 whole entry): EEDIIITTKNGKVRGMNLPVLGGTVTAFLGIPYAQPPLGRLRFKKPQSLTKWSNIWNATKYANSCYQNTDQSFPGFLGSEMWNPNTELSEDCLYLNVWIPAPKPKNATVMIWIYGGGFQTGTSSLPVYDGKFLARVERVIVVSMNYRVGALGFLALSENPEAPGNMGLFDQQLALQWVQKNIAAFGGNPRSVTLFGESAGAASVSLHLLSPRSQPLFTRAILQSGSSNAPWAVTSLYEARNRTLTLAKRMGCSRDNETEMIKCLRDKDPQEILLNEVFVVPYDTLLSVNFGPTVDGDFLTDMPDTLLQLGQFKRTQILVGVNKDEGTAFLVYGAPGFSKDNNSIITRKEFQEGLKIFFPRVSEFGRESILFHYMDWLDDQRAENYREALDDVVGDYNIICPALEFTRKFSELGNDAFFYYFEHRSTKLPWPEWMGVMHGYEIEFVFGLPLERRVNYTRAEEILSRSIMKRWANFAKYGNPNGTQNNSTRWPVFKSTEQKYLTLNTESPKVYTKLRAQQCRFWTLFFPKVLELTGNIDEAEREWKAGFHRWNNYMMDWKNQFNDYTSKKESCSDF
T1 sequence (O42275 whole entry): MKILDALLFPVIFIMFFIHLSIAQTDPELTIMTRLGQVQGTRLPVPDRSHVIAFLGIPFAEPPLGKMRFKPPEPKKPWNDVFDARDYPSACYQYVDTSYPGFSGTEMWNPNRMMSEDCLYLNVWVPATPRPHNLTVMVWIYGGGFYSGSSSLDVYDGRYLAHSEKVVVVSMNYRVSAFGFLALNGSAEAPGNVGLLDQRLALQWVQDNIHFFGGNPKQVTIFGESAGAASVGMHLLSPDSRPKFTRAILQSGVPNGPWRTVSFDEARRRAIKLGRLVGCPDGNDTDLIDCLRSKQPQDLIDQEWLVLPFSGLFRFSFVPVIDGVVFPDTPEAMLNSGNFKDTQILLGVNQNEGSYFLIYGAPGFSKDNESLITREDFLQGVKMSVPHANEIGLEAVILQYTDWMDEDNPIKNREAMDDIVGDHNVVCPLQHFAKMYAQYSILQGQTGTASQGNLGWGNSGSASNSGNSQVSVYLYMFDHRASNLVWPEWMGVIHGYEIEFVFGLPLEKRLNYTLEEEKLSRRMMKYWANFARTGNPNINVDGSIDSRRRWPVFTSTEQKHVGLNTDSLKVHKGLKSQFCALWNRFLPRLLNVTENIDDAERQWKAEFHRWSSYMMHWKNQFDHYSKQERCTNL
Chain of Amyloid-beta precursor protein (Homo sapiens) (P05067 whole entry): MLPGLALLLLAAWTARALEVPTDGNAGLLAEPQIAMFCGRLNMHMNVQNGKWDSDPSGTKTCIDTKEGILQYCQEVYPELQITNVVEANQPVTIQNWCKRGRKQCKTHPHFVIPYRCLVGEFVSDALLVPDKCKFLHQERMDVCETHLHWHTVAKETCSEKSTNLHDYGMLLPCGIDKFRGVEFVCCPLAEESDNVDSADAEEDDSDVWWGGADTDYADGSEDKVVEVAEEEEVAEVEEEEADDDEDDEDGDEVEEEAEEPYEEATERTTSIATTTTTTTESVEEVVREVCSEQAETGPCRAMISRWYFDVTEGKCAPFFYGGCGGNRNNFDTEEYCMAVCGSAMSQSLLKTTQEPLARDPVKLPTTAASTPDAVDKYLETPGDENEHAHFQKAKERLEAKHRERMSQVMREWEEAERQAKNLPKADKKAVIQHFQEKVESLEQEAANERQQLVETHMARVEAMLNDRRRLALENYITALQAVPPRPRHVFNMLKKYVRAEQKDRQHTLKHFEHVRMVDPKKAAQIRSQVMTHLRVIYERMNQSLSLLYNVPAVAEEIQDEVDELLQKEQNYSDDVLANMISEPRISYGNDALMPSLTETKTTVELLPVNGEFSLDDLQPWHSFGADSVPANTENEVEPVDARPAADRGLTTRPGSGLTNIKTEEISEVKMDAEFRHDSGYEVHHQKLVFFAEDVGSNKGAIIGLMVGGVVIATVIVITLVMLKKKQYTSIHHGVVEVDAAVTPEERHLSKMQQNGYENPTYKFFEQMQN
Chain of Acetylcholinesterase (Electrophorus electricus) (O42275 24-633 limits assumed): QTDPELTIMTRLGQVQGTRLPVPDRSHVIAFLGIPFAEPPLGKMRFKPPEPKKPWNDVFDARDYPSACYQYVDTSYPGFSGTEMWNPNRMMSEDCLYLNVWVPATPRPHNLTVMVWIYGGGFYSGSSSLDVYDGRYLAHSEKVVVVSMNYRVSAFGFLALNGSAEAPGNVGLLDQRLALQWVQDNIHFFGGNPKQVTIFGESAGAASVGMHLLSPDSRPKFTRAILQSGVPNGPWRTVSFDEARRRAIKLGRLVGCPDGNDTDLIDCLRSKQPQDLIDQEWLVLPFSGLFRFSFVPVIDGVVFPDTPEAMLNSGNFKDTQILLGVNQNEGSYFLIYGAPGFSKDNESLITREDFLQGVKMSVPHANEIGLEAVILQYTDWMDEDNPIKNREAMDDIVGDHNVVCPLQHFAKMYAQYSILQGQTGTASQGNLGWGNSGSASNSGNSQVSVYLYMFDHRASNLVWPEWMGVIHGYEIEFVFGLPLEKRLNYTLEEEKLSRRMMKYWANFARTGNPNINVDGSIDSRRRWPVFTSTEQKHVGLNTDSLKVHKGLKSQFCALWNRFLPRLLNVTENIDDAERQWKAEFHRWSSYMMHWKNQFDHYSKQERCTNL
Chain of Cholinesterase (Equus caballus) (P81908 whole entry): as the sequence (P81908 whole entry) above

Turning to `O=c1ccc2ccc(OCCCCCCn3cc(Cn4nc5ccccc5n4)nn3)cc2o1`, the IC50 at Acetylcholinesterase [1] and against Cholinesterase was at least 10 µM each time. Besides, the inhibition in [2] is below 10%.

In the case of `O=c1cc(OCCn2cc(Cn3nc4ccccc4n3)nn2)c2ccccc2o1`, the IC50 at Acetylcholinesterase [1] is 1.89 µM; on Cholinesterase, at least 10 µM. In data set [2], this molecule gave an inhibition below 10%.

As for `O=c1cc(OCCCCCn2cc(Cn3nc4ccccc4n3)nn2)c2ccccc2o1`, the IC50 on Acetylcholinesterase [1] was 4.81 µM; against Cholinesterase, at least 10 µM. Moreover, the inhibition in data set [2] is below 10%.

Regarding `O=c1cc(OCCCn2cc(COn3nnc4ccccc43)nn2)c2ccccc2o1`, the values for the IC50 on Acetylcholinesterase [1] and against Cholinesterase were 1.32 µM and at least 10 µM, respectively. The same molecule displayed an inhibition in [2] below 10%.

As to `O=c1ccc2ccc(OCCCCn3cc(Cn4nc5ccccc5n4)nn3)cc2o1`, the half-inhibitory concentration (IC50) on Acetylcholinesterase [1] was 5.44 µM; against Cholinesterase, at least 10 µM. In data set [2], this molecule gave an inhibition below 10%.

As to `O=c1cc(OCCCCCCn2cc(Cn3nnc4ccccc43)nn2)c2ccccc2o1`, the IC50 on Acetylcholinesterase [1] was 5.42 µM; against Cholinesterase, at least 10 µM. In [2], this molecule showed an inhibition below 10%.

Turning to `O=c1ccc2ccc(OCCCCCCn3cc(Cn4nnc5ccccc54)nn3)cc2o1`, the IC50 on Acetylcholinesterase [1] and on Cholinesterase was at least 10 µM in each case. The inhibition in [2] was below 10%.

As for `O=c1ccc2ccc(OCCCn3cc(COn4nnc5ccccc54)nn3)cc2o1`, the IC50 was 1.98 µM against Acetylcholinesterase [1] and at least 10 µM against Cholinesterase. In [2], this molecule had an inhibition below 10%.

For the molecule `O=c1ccc2ccc(OCCCCn3cc(COn4nnc5ccccc54)nn3)cc2o1`, the IC50 against Acetylcholinesterase [1] and at Cholinesterase was at least 10 µM in each case. In data set [2], this molecule showed an inhibition below 10%.

On to `O=c1cc(OCCCCCCn2cc(COn3nnc4ccccc43)nn2)c2ccccc2o1`, for which the IC50 against Acetylcholinesterase [1] and on Cholinesterase was at least 10 µM each time. Further, in data set [2], the inhibition was below 10%.

Take `O=c1cc(OCCn2cc(Cn3nnc4ccccc43)nn2)c2ccccc2o1`: the IC50 against Acetylcholinesterase [1] was 0.097 µM; against Cholinesterase, at least 10 µM. Besides, the inhibition in data set [2] was 36.7%.

With `O=c1ccc2ccc(OCCn3cc(COn4nnc5ccccc54)nn3)cc2o1`, the IC50 on Acetylcholinesterase [1] is 2.01 µM; on Cholinesterase, at least 10 µM. Besides, the inhibition in data set [2] worked out at 11.4%.

On to `O=c1ccc2ccc(OCCCn3cc(Cn4nc5ccccc5n4)nn3)cc2o1`, for which the IC50 was 1.16 µM against Acetylcholinesterase [1] and at least 10 µM against Cholinesterase. For the same molecule, in data set [2], the inhibition was below 10%.

Take `O=c1cc(OCCCCCn2cc(Cn3nnc4ccccc43)nn2)c2ccccc2o1`: the IC50 at Acetylcholinesterase [1] is 1.14 µM; against Cholinesterase it was at least 10 µM. In data set [2], the inhibition was 11.4%.

For the molecule `O=c1cc(OCCCCn2cc(Cn3nc4ccccc4n3)nn2)c2ccccc2o1`, the IC50 against Acetylcholinesterase [1] was 2.09 µM; on Cholinesterase, at least 10 µM. For the same molecule, in data set [2], the inhibition was below 10%.

In the case of `O=c1ccc2ccc(OCCCCCn3cc(COn4nnc5ccccc54)nn3)cc2o1`, the IC50 at Acetylcholinesterase [1] and against Cholinesterase was at least 10 µM in each case. The inhibition in [2] was below 10%.

As to `O=c1cc(OCCCCCn2cc(COn3nnc4ccccc43)nn2)c2ccccc2o1`, the IC50 on Acetylcholinesterase [1] and against Cholinesterase was at least 10 µM each time. The same molecule showed an inhibition in [2] below 10%.

For `O=c1cc(OCCCCn2cc(Cn3nnc4ccccc43)nn2)c2ccccc2o1`, the IC50 against Acetylcholinesterase [1] was 0.234 µM; against Cholinesterase, at least 10 µM. In data set [2], this molecule had an inhibition of 22.4%.

In the case of `O=c1cc(OCCCCn2cc(COn3nnc4ccccc43)nn2)c2ccccc2o1`, the IC50 was 3.23 µM at Acetylcholinesterase [1] and at least 10 µM against Cholinesterase. Moreover, in [2], the inhibition is below 10%.

As for `O=c1ccc2ccc(OCCCCCn3cc(Cn4nnc5ccccc54)nn3)cc2o1`, the IC50 was 5.43 µM on Acetylcholinesterase [1] and at least 10 µM against Cholinesterase. The inhibition in data set [2] was below 10%.

Take `COc1cc2c(cc1OC)C(=O)C(CC1CCN(Cc3ccccc3)CC1)C2` (stereo not drawn) [DONEPEZIL]: in the data set with SH-SY5Y, the Activity result was “Non-Toxic”.

In the case of `O=c1cc(OCCCn2cc(Cn3nc4ccccc4n3)nn2)c2ccccc2o1`, the IC50 was 1.67 µM on Acetylcholinesterase [1] and at least 10 µM against Cholinesterase. For the same molecule, the inhibition in data set [2] was below 10%.

`O=c1ccc2ccc(OCCCCn3cc(Cn4nnc5ccccc54)nn3)cc2o1`: the results for the concentration for half-maximal inhibition (IC50) against Acetylcholinesterase [1] and at Cholinesterase were 4.33 µM and at least 10 µM, respectively. The molecule further had an inhibition in data set [2] of 11.4%.

Consider `O=c1ccc2ccc(OCCCCCCn3cc(COn4nnc5ccccc54)nn3)cc2o1`, for which the IC50 at Acetylcholinesterase [1] and against Cholinesterase was at least 10 µM throughout. In data set [2], this molecule yielded an inhibition below 10%.

Regarding `O=c1ccc2ccc(OCCCCCn3cc(Cn4nc5ccccc5n4)nn3)cc2o1`, the IC50 at Acetylcholinesterase [1] and against Cholinesterase was at least 10 µM each time. For the same molecule, the inhibition in data set [2] is below 10%.

Regarding `O=c1cc(OCCCCCCn2cc(Cn3nc4ccccc4n3)nn2)c2ccccc2o1`, the IC50 against Acetylcholinesterase [1] was 6.23 µM; against Cholinesterase, at least 10 µM. The same molecule showed an inhibition in [2] below 10%.

Turning to `O=c1cc(OCCCn2cc(Cn3nnc4ccccc43)nn2)c2ccccc2o1`, the IC50 on Acetylcholinesterase [1] is 0.059 µM; against Cholinesterase, at least 10 µM. For the same molecule, in data set [2], the inhibition is 34.3%. Further, the Ki on Acetylcholinesterase [3] was 41.7 pM. Further, the inhibition entry in data set [4], in data set [5] and in data set [6] was “Active” in each case. Also, the outcome (in data set [7]; in data set [8]; in data set [9]; in data set [10]; with DNA [11]; in the data set on DNA [12]) was Active. For the same molecule, the Activity entry in the data set with SH-SY5Y is “Non-Toxic”. In [13], the result was inactive.

As for `O=c1ccc2ccc(OCCCn3cc(Cn4nnc5ccccc54)nn3)cc2o1`, the IC50 is 2.92 µM at Acetylcholinesterase [1] and at least 10 µM against Cholinesterase. The molecule also displayed an inhibition in [2] of 15.9%.

Regarding `O=c1ccc2ccc(OCCn3cc(Cn4nc5ccccc5n4)nn3)cc2o1`, the IC50 on Acetylcholinesterase [1] was 1.18 µM; against Cholinesterase, at least 10 µM. In data set [2], this molecule gave an inhibition below 10%.

With `O=c1cc(OCCn2cc(COn3nnc4ccccc43)nn2)c2ccccc2o1`, the IC50 against Acetylcholinesterase [1] is 4.32 µM; at Cholinesterase it was at least 10 µM. Further, the inhibition in [2] is 16.2%.

Consider `O=c1ccc2ccc(OCCn3cc(Cn4nnc5ccccc54)nn3)cc2o1`, for which the values for the IC50 against Acetylcholinesterase [1] and against Cholinesterase were 2.11 µM and at least 10 µM, respectively. Moreover, in data set [2], the inhibition was found to be 29.4%.
